# Source: paper PMC3621463 (Nature Communications, 2012)
# Experiments:
# [1] = tested on: p53 ubiquitination; assay: p53 ubiquitination; assay type: cell-based; details: U2OS or H1299 cells, MG132 40 μM
# [2] = tested on: p21 or Bax promoter luciferase; assay: Luciferase assay, p53-dependent transcription; assay type: cell-based; details: H1299 cells, p21-luc or Bax-luc; n=4
# [3] = tested on: p53; assay: p53 protein level, immunoblot; assay type: cell-based; details: U2OS cells, PIMT siRNA/shRNA or ectopic PIMT expression
# [4] = tested on: p53-HDM2 interaction; assay: p53-HDM2 co-immunoprecipitation; assay type: cell-based; details: U2OS cells (PIMT siRNA) or H1299 cells (HA-p53, Flag-PIMT)
# In short: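 Supernatants were incubated overnight at 4 °C with FLAG-, HA- or p53-antibody agarose and washed twice. Eluates were boiled 5 min, run on 4–12% Bis–Tris gels and immunoblotted with HRP-conjugated primary antibodies using chemiluminescence.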
# [5] = tested on: U2OS cells; assay: Flow cytometry, early apoptosis, adriamycin; assay type: cell-based; details: adriamycin 1 μg ml−1, one day; control cells (control siRNA); n=4
# In short: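 U2OS cells were transfected with PIMT or control siRNA. After 2 days they were treated with adriamycin, and apoptotic cells were scored by flow cytometry one day later. At least 10,000 cells were analysed per treatment. Significance was tested by Student's t-test.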
# [6] = tested on: PIMT; assay: In vitro methylation assay with recombinant GST-PIMT; assay type: biochemical; details: GST-p53 1–82 methylated by GST-PIMT or His-PIMT, followed by NaOH; fluorography
compound,measurement,setting,value
protein L-isoaspartyl methyltransferase [PIMT],ubiquitination of p53,[1],increased p53 ubiquitination
same,p53-dependent transcription,[2],inhibited the p53-dependent transcription of both reporter genes
same,p53 protein level,[3],decreased the p53 protein levels in a dose-dependent manner
same,p53-HDM2 interaction,[4],enhanced
COc1cccc2c1C(=O)c1c(O)c3c(c(O)c1C2=O)C[C@@](O)(C(=O)CO)C[C@@H]3O[C@H]1C[C@H](N)[C@H](O)[C@H](C)O1 [adriamycin],early apoptosis,[5],19.5%
p53 (amino acids 1–82): N terminus of p53 (amino acids 1–82),methylation after alkaline treatment,[6],removed upon alkaline treatment
